Hits are enriched below; roughly 4% of the tested compounds scored in any of these assays.
OX1R antag-1 = antagonists of human orexin 1 receptor (OX1R). Orexin/Hypocretin receptor type 1 (Homo sapiens), O43613. OX1R-expressing cells, FRET antagonist read-out. inhibition, % at 6.6 µM. actives 1.8% (n = 330,000). AID 485270, 2010; in the data active = inhibition mostly above about 38%, no sharp cut-off; inactive = mostly below about 40%;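 also: 0% = agonist challenge alone and 100% = reference antagonist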
OX1R antag-2 = OX1R (HCRTR1) antagonists, primary screen, fluorescence, CHO/OX1R cells, Fluo-8 calcium, orexin A; Fluo-8 calcium fluorescence; inhibition, % at 5 µM; actives 0.43% (n = 330,000); AID 434989, 2010;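 active = inhibition above its plate's threshold, mean inhibition of all tested compounds on the plate plus 3 SD, cut at about 37% in these data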;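 also: 0% = orexin A challenge wells and 100% = SB-334867-A antagonist wells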
NTR1 agonist = agonists of human NTR1, primary screen, imaging, U2OS cells, beta-arrestin-GFP, high content | NTR1-U2OS beta-arrestin-GFP spot imaging, agonist mode | activation, % at 20 µM | actives 0.17% (n = 330,000) | AID 493036, 2011;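 active = activation at or above 40% of the spot to cytoplasm intensity ratio, with at least 20 cells analyzed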;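 also: 0% = DMSO without peptide and 100% = 100 nM NTR1 peptide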
TAAR1 ag = human TAAR1 agonists, primary screen, Fluo-8 calcium fluorescence, CHO RD-HGA16 cells; Trace amine-associated receptor 1 (Homo sapiens), Q96RJ0; vehicle wells 0%, saturating PEA agonist 100%; activation, % at 3 µM; actives 0.99% (n = 360,000); AID 624467, 2012;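 active = activation above the mean activation of all test compounds in the run plus 3 SD, cut at about 38% in these data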
Target sequence (Q96RJ0 whole entry, looked up): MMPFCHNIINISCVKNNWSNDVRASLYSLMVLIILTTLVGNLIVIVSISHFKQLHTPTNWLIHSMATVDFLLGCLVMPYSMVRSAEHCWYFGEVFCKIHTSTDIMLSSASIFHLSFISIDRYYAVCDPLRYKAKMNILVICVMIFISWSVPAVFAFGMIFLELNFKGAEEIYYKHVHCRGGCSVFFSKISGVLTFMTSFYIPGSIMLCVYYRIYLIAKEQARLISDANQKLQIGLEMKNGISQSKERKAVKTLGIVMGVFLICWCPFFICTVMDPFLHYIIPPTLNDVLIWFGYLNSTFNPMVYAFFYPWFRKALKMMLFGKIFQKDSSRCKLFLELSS
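Assay system – CHO-derived RD-HGA16 cells with stable Gα16 and human TAAR1 · Compound dosing – one-point dosing at 3 µM (nominal) · Incubation – 17-24 h seeding, 75 min 37 °C dye, 30 min RT · Measured by – kinetic Fluo-8 calcium fluorescence · Control set – DMSO vehicle as 0%, PEA at EC100 as 100% · Repeats – single well for each compound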
TAAR1 antagonist = human TAAR1 antagonists, primary screen, Fluo-8 calcium fluorescence, CHO RD-HGA16 cells | Trace amine-associated receptor 1 (Homo sapiens), Q96RJ0 | antagonist | inhibition, % at 3 µM | actives 1.5% (n = 360,000) | AID 624466, 2012;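 active = inhibition above a per-plate cutoff, the mean inhibition of test compounds on that plate plus 3 SD, cut at about 49% in these data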;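 also: 0% = DMSO plus EC80 beta-PEA response and 100% = DMSO alone without agonist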
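Test system: RD-HGA16 CHO cells with stable hTAAR1 and Gα16 / Probe or stimulus: EC80 β-phenethylamine stimulus / Times: seeding 17-24 h prior, 75-min 37 °C, 30-min RT dye loading / Detection: Fluo-8 calcium-sensitive fluorescence / Read-out basis: % inhibition scaled between DMSO and EC80 PEA controls / Repeats: singlicate, one well per test compound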
CHO parental Ca = ATP-evoked calcium signal inhibitors, parental CHO, primary screen, counter-screen for OX1R antagonist project, cell-based, fluorescence, Fluo-8 calcium dye; parental CHO-K1, ATP-induced calcium, Fluo-8 fluorescence; inhibition, % at 5.6 µM; actives 0.63% (n = 330,000); AID 463079, 2010;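 active = inhibition above that plate's mean sample inhibition plus 3 SD, cut at about 26% in these data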;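 also: 0% = ATP-challenged DMSO wells and 100% = DMSO wells without ATP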
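Assay system: parental CHO cells; Read-out basis: percent inhibition of ATP-evoked calcium rise, normalized to controls; Benchmarks: ATP and no-ATP DMSO wells; Compound dosing: single nominal dose of 5.6 µM per compound; Signal: Fluo-8 calcium dye fluorescence; Also added: ATP as calcium-mobilizing challenge; Repeats: singlicate.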
TAAR1 nonsel count = nonselective antagonists in TAAR1 counter-screen cells, counter-screen for hTAAR1 antagonist project, cell-based, fluorescence, calcium | shares compounds with TAAR1 antagonist | counterscreen cell line, antagonist mode | inhibition, % at 3 µM | actives 77% (n = 2,400) | AID 651780, 2012; in the data active = inhibition above about 22%;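 also: CHO-Ga16 host cells stimulated with ATP at an EC80 level; 0% = agonist EC80 plus vehicle and 100% = vehicle without agonist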
TAAR1 ant conf = human TAAR1 antagonists, retest of hits, confirmation, cell-based, fluorescence. shares compounds with TAAR1 antagonist. TAAR1-expressing cells, fluorescence antagonist read-out. inhibition, % at 3 µM. actives 40% (n = 2,400). AID 651785, 2012; in the data active = inhibition above about 49%;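 also: CHO-Ga16 host cells challenged with agonist PEA near its EC80; 0% = agonist at EC80 plus vehicle and 100% = vehicle with no agonist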
Ga16 nonsel ag = calcium activation in Ga16-expressing cells, counter-screen for TAAR1 antagonist project, cell-based, fluorescence; agonist counterscreen; activation, % at 3 µM; shares compounds with TAAR1 antagonist; AID 651953, 2012; actives 18% (n = 2,400); in the data active = activation above about 12%;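 also: 0% = vehicle wells and 100% = saturating stimulus response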
TAAR1 ag count = TAAR1 activation by candidate antagonists – cell-based, fluorescence, counter-screen for TAAR1 antagonist project | shares compounds with TAAR1 antagonist | hTAAR1 cell line, agonist mode | activation, % at 3 µM | actives 2% (n = 2,400) | AID 651955, 2012; in the data active = activation above about 37%;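 also: CHO cells stably expressing TAAR1 with calcium dye readout; 0% = DMSO vehicle and 100% = full agonist response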
The depositor's hits bear a star; x = no result given.

SMILES | OX1R antag-1 | OX1R antag-2 | NTR1 agonist | TAAR1 ag | TAAR1 antagonist | CHO parental Ca | TAAR1 nonsel count | TAAR1 ant conf | Ga16 nonsel ag | TAAR1 ag count
N#C/C(=C\c1ccc([N+](=O)[O-])o1)c1nc2ccccc2[nH]1 | 14.5 | 3.6 | -4.1 | 17.2 | 66.5* | 7.1 | 49.1* | 61.2* | 19.9* | 24.7
CCCCNc1cccc2c1S(=O)(=O)N[C@@H](CC(C)C)CO2 | x | x | x | -0.1 | -13.2 | x | x | x | x | x
COc1ccccc1C(=O)N1CCN(C(=O)[C@H](CCc2ccccc2)NC(=O)[C@H]2O[C@@H](n3cnc4c(N)ncnc43)[C@H](O)[C@@H]2O)CC1 | x | x | x | 0.3 | 6.8 | x | x | x | x | x
Fc1ccc(-c2ccc3nccn3c2)cc1Cl | x | x | x | -0.7 | -26.6 | x | x | x | x | x
COc1ccc(/C=N/Nc2nc(-c3cccnc3)nc3ccccc23)cc1OC | 23.7 | -22.2 | 5.7 | 18.6 | 71.8* | -16.2 | 29.2* | 51.3* | 10.4 | 8.4
O=C(Nc1ccc(C(=O)O)cc1)/C(=C\C=C\c1ccccc1)NC(=O)c1ccccc1Cl | 32.0 | 0.7 | -0.1 | 2.7 | 58.2* | -13.3 | 22.6* | 29.6 | 6.2 | 6.4
CCS(=O)(=O)N1Cc2ccccc2CC1C(=O)Nc1nnc(SCc2ccc(F)cc2)s1 (stereo unspecified) | 5.6 | -5.0 | 3.2 | 29.8 | 62.1* | -15.0 | 31.8* | 43.3 | 8.7 | 8.8
CCN(C(=O)c1cnc(N2CCN(c3ncccn3)CC2)c2ccccc12)c1cccc(Cl)c1 | 15.6 | -40.2 | 9.9 | 13.0 | 49.9* | -12.4 | 26.6* | 31.0 | 4.0 | 5.8
COc1cc(NC(=S)NCCc2ccccc2)c(OC)cc1NC(=O)C(C)C | -1.1 | -23.1 | 2.8 | 11.8 | -8.2 | -13.5 | x | x | x | x
COC(=O)c1ccc(COc2ccc(/C=C(\C#N)c3nc4ccccc4[nH]3)cc2OC)o1 | 23.5 | -1.2 | 10.0 | 13.7 | 60.6* | 1.5 | 32.2* | 45.0 | 6.6 | 7.4
Cc1ccc(CSCC(=O)Nc2cc(S(=O)(=O)N3CCOCC3)ccc2OCC(F)(F)F)cc1 | x | x | x | -0.3 | 81.4* | x | 12.3 | 61.7* | 1.4 | 2.4
O=C(NCc1ccc(F)cc1)C(=O)NCC1OCCN1S(=O)(=O)c1cc(F)ccc1F (stereo unspecified) | x | x | x | 0.1 | 6.4 | x | x | x | x | x
Cc1nn(-c2ccccc2)c(N2CCCC2)c1/C=N/n1cnc2scc(-c3ccccc3)c2c1=O | 9.4 | -31.4 | 16.9 | 5.4 | 53.9* | -24.6 | 27.8* | 38.6 | 3.0 | 2.1
O=C(NNC(=O)c1ccc2c(=O)n3c(nc2c1)CCC3)c1cccc(Cl)c1 | 14.6 | -12.5 | 1.4 | 0.5 | 10.0 | -7.4 | x | x | x | x
COc1ccccc1NC(=O)Nc1ccc(C(N)=O)cc1 | 21.1 | 8.7 | 0.6 | 23.7 | 18.0 | -0.1 | x | x | x | x

Bioassay records (PubChem BioAssay)
